Experimental data from PMC6396188 (ACS Central Science, 2019).
Where no end group is shown, it is not given here. ROX = carboxy-X-rhodamine

Experiments:
IL-1β [1] = biological target: T1, IL-1β (Homo sapiens, UniProt P01584); assay: On-bead binding assay by fluorescence microscopy; settings: on PEGA beads, 50 nM ROX-IL-1β
Outline: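 Human IL-1β came from a codon-optimised gene with an N-terminal His-tag, expressed in E. coli BL21(DE3) and purified by Ni-NTA then size exclusion in PBS. It was labelled with 3 equiv ROX-NHS for 1 h at room temperature, excess dye removed on G-25 gel filtration, and quantified by 660 nm protein assay. Acetylated beads without β-body served as negative control. ROX read at 560/14 nm excitation and 605/52 nm emission.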

IL-1α = assay: On-bead binding specificity test; parameters: species or system human; settings: 50 nM ROX-IL-1α, PEGA beads, Figure 4B
IL-2 = assay: Sandwich assay for IL-2; format: binding, human; settings: for detection of IL-2 in sandwich assay: capture bead-4 plus detection ROX-5, 50 nM IL-2, deionized water; for bead fluorescence in sandwich assay before protein addition: capture bead-4 plus detection ROX-5, deionized water, no IL-2
[2] = Unspecific interaction between capture and detection β-body; format: binding
Outline: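 Capture β-body was covalently linked to PEGA1900 beads and mixed in solution with purified ROX-labelled detection β-body, with no target protein added. For the IL-1β pair, incubation was in deionised water in glass vials for 3 h. Beads were then imaged by wide-field fluorescence microscopy for ROX at 560/14 nm excitation and 605/52 nm emission.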

IL-1β [3] = biological target: T1, IL-1β; assay: Sandwich assay for IL-1β; format: binding; settings: capture 10 with detection ROX-2, 50 nM IL-1β, deionized water
IL-6 = assay: Sandwich assay for IL-6; format: binding, human; settings: capture 6 / ROX-labeled 7, with 0.05–0.1 M urea, 20 nM IL-6
GFP [4] = biological target: T2, GFP (Aequorea victoria, UniProt P42212, F64L/H231L/S65T); assay: Binding of GFP from E. coli cell lysate to β-body beads; settings: beads with lysed E. coli cells expressing GFP
Outline: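 PEGA beads carrying the test compound incubated with lysed E. coli cells expressing GFP. Bead-bound GFP imaged by wide-field fluorescence microscopy (ex 482/18 nm, em 520/28 nm). For capture, beads washed with water, bound GFP eluted with PBS, and the eluate analysed by SDS-PAGE alongside the whole-cell lysate.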

GFP [5] = biological target: T2, GFP; assay: On-bead microplate equilibrium binding assay, GFP
Outline: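 Three equal-sized PEGA beads bearing the test compound per well, in triplicate. Purified His-tagged GFP in Milli-Q water, two-fold serial dilutions from 20 μM. Incubated overnight at room temperature to equilibrium. Per-bead fluorescence quantified by microscopy (1 ms exposure, GFP filter set). Kd from a one-site specific binding nonlinear regression fit; points average 3–6 measurements.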

GFP [6] = biological target: T2, GFP; assay: On-bead binding assay by fluorescence microscopy; settings: on PEGA beads, 50 nM GFP
Outline: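 Recombinant N-terminally His-tagged GFP expressed in E. coli BL21(DE3), purified by Ni-NTA then size exclusion in PBS pH 7.4. Concentration from A490 (ε 55 000 M–1 cm–1). PEGA beads bearing the test compound placed in microplate wells with 50 nM GFP. N-acetylated beads served as negative control. Bead fluorescence imaged by microscopy (ex 482/18 nm, em 520/28 nm).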

GFP [7] = biological target: T2, GFP; assay: Affinity purification of GFP from cell lysate on PEGA-β-body column, SDS-PAGE; settings: packed PEGA column, washed with water, eluted with PBS
Outline: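 GFP from Aequorea victoria, with an N-terminal His-tag, was expressed in E. coli BL21(DE3) from a pET plasmid. Culture was in LB with 100 μg/mL ampicillin at 37 °C to mid-exponential phase, then induced with 1 mM IPTG for 18 h at 20 °C. Cells were lysed in 50 mM Tris, 0.5 M NaCl, pH 8.0 with lysozyme and sonication, then clarified. SDS-PAGE gels were Coomassie-stained.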

IL-1β [8] = biological target: T1, IL-1β; assay: On-bead microplate equilibrium binding assay, IL-1β
Outline: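 Human IL-1β, N-terminal His-tag, expressed in E. coli BL21(DE3), purified by Ni-NTA and size exclusion. Labelled with 3 equiv ROX-NHS for 1 h at room temperature, free dye removed on G-25. Three compound-bearing PEGA beads per well, in triplicate. Two-fold dilutions from 10 μM in 5 mM phosphate buffer, overnight incubation. ROX fluorescence imaged at 2 ms exposure. Kd from one-site nonlinear fit.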

[9] = biological target: human recombinant IL-2 (ProSpec) (human, UniProt P60568 21-153); assay: on-bead fluorescence microscopy
human recombinant IL-2 (ProSpec), sequence (P60568 21-153): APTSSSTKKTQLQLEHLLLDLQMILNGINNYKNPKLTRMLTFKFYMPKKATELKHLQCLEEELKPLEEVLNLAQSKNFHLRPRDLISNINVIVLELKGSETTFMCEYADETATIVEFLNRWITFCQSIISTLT

ETDTYTETYPGRTITWTITDG [β-body 2]
binding of ROX-labeled IL-1β to β-body beads (IL-1β [1]): binding was observed
binding of ROX-labeled IL-1α to β-body beads (specificity) (IL-1α): no interaction

NTVTNTMTRPGVTETVTQTDG [β-body 4]
detection of IL-2 in sandwich assay (IL-2): fluorescent beads were then observed exclusively after addition of 50 nM of IL-2
bead fluorescence in sandwich assay before protein addition (IL-2): no observation of fluorescence on the beads

ROX-ETDTYTETYPGYTSTWTITDG [ROX-2]
unspecific binding of detection peptide to capture peptide ([2]; ROX-labeled 2 / capture 3 (IL-1β pair)): could not be prevented without affecting at the same time the binding of IL-1β
detection of IL-1β in sandwich assay (IL-1β [3]): enabled us to also detect IL-1β in nanomolar concentrations

ROX-TMTDTDTYPGFTDTLTHAG [ROX-7]
fluorescence from beads with IL-6 added (IL-6): remained strongly fluorescent
unspecific interaction between capture and detection peptide at surface of beads ([2]; capture 6 / ROX-labeled 7 (IL-6 pair), no urea): some unspecific interaction

ROX-TRTLTYTEPGITQTKTEAG [ROX-5]
detection of IL-2 in sandwich assay (IL-2): fluorescent beads were then observed exclusively after addition of 50 nM of IL-2
bead fluorescence in sandwich assay before protein addition (IL-2): no observation of fluorescence on the beads

TETKTVTITRPKMTWTFTHTVTG [β-body 1]
binding of GFP from cell lysate (GFP [4]): binding was observed
transfer of fluorescence from lysate to beads (GFP [4]): quantitatively transferred from the lysate to the beads
Kd (GFP [5]): 184 ± 28.6 nM
binding of GFP to β-body beads (GFP [6]): binding was observed
purification of GFP from cell lysate (GFP [7]): a significant up-concentration of GFP was achieved with removal of the majority of other proteins in the cell lysate

TWTETYTWTEPGDTQTLTITNTG [β-body 3]
Kd (IL-1β [8]): 610 ± 50 nM

B1: ROX-labeled β-body 5 (designed binder)
peptide: {ROX}-TRTLTYTEPGITQTKTEAG
binding result [9]: binds
